Results from ChEMBL document CHEMBL4765301, “Discovery of novel TNNI3K inhibitor suppresses pyroptosis and apoptosis in murine myocardial infarction injury” (Eur J Med Chem, 2020).

Assays:
[1] = target: Epidermal growth factor receptor (Homo sapiens) (UniProt P00533); assay: Inhibition of recombinant human EGFR (696 to end residues) assessed as residual activity at 1 uM using poly(Glu, Tyr) 4:1 as substrate incubated for 40 mins by [gamma-33P]-ATP scintillation counting based radiometry assay relative to control
[2] = target: Vascular endothelial growth factor receptor 1 (Homo sapiens) (UniProt P17948); assay: Inhibition of recombinant human FLT1 (783 to end residues) assessed as residual activity at 1 uM using KKKSPGEYVNIEFG as substrate incubated for 40 mins by [gamma-33P]-ATP scintillation counting based radiometry assay relative to control
[3] = target: Vascular endothelial growth factor receptor 2 (Homo sapiens) (UniProt P35968); assay: Inhibition of recombinant human KDR (790 to end residues) assessed as residual activity at 1 uM using myelin basic protein as substrate incubated for 40 mins by [gamma-33P]-ATP scintillation counting based radiometry assay relative to control
[4] = target: T1, Serine/threonine-protein kinase TNNI3K (Homo sapiens) (UniProt Q59H18); assay: Inhibition of TNNI3K (unknown origin) assessed as residual activity at 1 uM using biotinylated CTnI as substrate by HTRF analysis relative to control
T1 sequence (whole entry): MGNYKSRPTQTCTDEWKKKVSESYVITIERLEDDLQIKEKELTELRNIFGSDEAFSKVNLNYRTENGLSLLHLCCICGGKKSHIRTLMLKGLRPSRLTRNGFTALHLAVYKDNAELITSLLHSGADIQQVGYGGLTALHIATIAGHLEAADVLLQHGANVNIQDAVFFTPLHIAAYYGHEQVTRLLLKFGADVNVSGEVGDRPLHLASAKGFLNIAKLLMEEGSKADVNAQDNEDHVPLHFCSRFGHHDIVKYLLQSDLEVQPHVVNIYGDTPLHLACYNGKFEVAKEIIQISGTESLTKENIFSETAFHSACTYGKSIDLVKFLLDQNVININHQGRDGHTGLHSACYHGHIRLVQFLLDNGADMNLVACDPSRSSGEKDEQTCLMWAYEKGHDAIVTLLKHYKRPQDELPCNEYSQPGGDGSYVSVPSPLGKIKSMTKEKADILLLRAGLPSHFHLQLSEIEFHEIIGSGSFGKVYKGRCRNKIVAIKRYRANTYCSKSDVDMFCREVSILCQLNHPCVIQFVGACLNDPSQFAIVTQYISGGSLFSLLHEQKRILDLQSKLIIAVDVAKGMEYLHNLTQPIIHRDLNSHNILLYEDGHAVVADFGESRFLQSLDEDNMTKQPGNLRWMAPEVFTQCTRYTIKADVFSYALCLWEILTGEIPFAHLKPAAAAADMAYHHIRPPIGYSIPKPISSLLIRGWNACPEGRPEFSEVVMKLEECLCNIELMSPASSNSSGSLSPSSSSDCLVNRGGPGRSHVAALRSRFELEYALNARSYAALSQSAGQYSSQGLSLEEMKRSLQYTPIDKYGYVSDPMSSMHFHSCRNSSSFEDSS
In short: (§1)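 TNNI3K was assayed by HTRF using a GST-tagged TNNI3K kinase domain and a biotinylated cardiac troponin I substrate peptide, followed by the two HTRF detection reagents. Compounds were screened at 1.0 µM, then IC50s were determined.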

[5] = target: Receptor tyrosine-protein kinase erbB-2 (Homo sapiens) (UniProt P04626); assay: Inhibition of recombinant human HER2 (676 to end residues) assessed as residual activity at 1 uM using poly(Glu, Tyr) 4:1 as substrate incubated for 40 mins by [gamma-33P]-ATP scintillation counting based radiometry assay relative to control
[6] = target: T2, Serine/threonine-protein kinase TNNI3K (Homo sapiens, UniProt Q59H18); assay: Inhibition of TNNI3K (unknown origin) using biotinylated CTnI as substrate by HTRF analysis; in short: as §1
T2 sequence (Q59H18 whole entry): T1 sequence (whole entry)

H9c2 [7] = assay: Cytoprotective activity against OGD-induced cell death in rat H9c2 cells assessed as cell viability at 1 uM incubated for 24 hrs by MTT assay (reference value: 42.08 to 49.11 %); format: functional; settings: read-out: Activity
H9c2 [8] = assay: Cytoprotective activity against OGD-induced cell death in rat H9c2 cells assessed as cell viability at 10 uM incubated for 24 hrs by MTT assay (reference value: 42.08 to 49.11 %); format: functional; settings: read-out: Activity

Sequence of Vascular endothelial growth factor receptor 1 (Homo sapiens) (P17948 whole entry): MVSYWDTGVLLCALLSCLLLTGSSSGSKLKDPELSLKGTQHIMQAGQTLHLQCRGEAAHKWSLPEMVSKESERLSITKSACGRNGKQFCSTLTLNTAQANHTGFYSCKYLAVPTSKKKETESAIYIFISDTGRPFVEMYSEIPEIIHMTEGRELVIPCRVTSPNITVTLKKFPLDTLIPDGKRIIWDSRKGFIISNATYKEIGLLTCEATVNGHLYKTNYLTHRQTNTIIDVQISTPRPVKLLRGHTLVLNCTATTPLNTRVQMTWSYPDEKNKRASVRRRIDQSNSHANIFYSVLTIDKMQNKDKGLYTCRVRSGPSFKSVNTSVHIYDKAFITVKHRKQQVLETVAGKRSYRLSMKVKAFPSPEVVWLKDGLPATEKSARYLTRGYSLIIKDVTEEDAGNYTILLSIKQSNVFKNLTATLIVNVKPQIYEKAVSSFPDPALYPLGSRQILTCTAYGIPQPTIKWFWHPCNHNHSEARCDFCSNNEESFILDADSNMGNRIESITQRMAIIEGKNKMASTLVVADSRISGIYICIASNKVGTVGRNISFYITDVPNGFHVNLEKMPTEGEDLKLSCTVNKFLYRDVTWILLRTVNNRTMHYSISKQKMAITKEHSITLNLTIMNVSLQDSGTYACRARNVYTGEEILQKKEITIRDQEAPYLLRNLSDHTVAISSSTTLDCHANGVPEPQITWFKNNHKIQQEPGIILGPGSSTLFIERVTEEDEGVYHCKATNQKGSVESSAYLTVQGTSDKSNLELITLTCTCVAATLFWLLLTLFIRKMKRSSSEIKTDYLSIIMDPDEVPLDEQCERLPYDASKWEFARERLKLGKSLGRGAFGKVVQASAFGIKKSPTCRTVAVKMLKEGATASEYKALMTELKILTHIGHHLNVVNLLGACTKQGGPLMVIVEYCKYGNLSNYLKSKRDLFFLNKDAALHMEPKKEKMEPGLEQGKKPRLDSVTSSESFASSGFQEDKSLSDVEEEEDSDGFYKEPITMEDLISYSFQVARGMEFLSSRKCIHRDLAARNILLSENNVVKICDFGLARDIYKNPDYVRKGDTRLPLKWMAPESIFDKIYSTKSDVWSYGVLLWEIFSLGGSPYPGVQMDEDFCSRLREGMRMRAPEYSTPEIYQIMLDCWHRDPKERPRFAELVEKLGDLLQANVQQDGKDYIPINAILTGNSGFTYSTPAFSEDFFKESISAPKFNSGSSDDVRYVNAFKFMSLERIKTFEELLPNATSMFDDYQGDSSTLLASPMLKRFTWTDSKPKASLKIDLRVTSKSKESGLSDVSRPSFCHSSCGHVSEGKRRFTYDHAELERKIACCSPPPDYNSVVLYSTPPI
Sequence of Vascular endothelial growth factor receptor 2 (Homo sapiens) (P35968 whole entry): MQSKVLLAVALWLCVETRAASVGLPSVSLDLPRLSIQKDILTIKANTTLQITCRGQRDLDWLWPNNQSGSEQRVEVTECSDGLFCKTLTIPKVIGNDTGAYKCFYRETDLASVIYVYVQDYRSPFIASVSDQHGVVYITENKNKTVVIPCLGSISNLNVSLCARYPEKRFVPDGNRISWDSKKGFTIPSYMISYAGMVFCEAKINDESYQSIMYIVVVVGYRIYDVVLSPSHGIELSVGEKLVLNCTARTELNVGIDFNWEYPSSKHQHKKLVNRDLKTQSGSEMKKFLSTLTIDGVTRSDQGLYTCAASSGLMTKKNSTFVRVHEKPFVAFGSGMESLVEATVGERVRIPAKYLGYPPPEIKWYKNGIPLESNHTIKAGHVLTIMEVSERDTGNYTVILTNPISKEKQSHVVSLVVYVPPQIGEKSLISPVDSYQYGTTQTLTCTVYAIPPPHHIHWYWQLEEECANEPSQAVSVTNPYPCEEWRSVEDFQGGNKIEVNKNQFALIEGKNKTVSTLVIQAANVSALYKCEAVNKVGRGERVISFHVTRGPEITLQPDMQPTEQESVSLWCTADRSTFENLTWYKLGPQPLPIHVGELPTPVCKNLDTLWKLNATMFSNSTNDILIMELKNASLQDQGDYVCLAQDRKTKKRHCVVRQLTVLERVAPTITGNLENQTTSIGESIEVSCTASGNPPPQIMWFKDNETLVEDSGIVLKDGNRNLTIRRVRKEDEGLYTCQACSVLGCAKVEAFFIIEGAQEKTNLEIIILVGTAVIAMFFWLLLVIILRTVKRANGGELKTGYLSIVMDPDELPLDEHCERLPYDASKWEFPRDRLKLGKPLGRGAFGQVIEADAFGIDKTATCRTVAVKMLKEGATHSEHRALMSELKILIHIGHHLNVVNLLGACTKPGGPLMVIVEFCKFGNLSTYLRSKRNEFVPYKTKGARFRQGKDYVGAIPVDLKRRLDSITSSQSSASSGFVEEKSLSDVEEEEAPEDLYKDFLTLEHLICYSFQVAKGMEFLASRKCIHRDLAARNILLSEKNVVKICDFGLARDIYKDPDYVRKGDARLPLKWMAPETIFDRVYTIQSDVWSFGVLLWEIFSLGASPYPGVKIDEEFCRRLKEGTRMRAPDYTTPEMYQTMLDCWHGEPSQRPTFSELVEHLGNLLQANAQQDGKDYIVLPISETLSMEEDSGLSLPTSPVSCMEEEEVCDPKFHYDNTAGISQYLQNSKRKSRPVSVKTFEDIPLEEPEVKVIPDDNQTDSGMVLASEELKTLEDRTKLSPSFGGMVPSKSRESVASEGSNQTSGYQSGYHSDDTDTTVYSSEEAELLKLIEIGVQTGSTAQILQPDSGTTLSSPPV
Sequence of Receptor tyrosine-protein kinase erbB-2 (Homo sapiens) (P04626 whole entry): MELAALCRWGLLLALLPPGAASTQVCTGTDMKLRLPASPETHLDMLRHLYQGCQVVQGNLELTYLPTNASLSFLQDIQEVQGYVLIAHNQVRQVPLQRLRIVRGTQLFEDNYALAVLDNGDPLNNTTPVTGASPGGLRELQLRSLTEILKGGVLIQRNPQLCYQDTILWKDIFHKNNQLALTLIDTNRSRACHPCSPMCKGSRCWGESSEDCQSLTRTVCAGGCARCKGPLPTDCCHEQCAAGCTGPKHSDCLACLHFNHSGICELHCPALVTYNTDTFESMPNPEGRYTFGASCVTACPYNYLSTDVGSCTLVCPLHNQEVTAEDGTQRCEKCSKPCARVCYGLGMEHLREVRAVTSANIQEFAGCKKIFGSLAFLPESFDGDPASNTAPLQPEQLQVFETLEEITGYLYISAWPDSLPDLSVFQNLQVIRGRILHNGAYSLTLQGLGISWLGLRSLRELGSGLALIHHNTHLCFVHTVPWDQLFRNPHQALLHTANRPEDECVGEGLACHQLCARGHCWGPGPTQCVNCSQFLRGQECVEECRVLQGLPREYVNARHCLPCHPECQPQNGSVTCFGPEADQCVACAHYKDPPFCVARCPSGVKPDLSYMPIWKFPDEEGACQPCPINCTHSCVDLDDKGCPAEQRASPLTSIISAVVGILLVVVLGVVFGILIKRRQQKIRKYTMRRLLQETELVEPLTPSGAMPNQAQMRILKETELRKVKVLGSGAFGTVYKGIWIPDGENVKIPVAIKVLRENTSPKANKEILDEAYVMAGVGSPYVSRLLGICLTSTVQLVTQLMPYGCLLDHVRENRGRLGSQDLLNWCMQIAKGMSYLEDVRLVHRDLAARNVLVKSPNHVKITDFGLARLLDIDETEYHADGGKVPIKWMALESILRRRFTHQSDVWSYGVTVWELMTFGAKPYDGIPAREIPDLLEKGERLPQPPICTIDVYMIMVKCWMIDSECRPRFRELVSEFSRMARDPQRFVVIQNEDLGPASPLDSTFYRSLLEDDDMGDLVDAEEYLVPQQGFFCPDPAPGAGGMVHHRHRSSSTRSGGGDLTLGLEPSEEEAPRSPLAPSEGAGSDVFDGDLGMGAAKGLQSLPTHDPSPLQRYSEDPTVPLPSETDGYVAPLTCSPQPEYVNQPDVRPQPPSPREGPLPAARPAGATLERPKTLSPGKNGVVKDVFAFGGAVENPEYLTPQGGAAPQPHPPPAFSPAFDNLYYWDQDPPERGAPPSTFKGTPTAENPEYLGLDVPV

Activity [1] [%]	Activity [2] [%]	Activity [3] [%]	Activity [4] [%]	Activity [5] [%]	IC50 [6] [nM]	SMILES	viability at 1 µM (H9c2 [7]) [%]	viability at 10 µM (H9c2 [8]) [%]
99	87	73	40	99	–	CN(C)c1ccc(Nc2ncnc3sc4c(c23)CCN(C(=O)c2ccccn2)C4)cc1NC(=O)c1cccs1	–	–
110	89	93	41	101	–	CN(C)c1ccc(Nc2ncnc3sc4c(c23)CCN(C(=O)c2cccnc2)C4)cc1NC(=O)c1ccco1	–	–
91	106	85	48	94	–	CCC(=O)Nc1cc(Nc2ncnc3sc4c(c23)CCN(Cc2ccccc2)C4)ccc1N(C)C	–	–
104	86	77	39	89	820	CN(C)c1ccc(Nc2ncnc3sc4c(c23)CCN(C(=O)c2ccccn2)C4)cc1NC(=O)c1ccco1	54.3	70.9
108	96	95	78	92	–	Cc1ccc(C(=O)Nc2cc(Nc3ncnc4sc5c(c34)CCNC5)ccc2N(C)C)cc1	–	–
102	106	80	59	99	–	CCC(=O)Nc1cc(Nc2ncnc3sc4c(c23)CCN(c2ncccn2)C4)ccc1N(C)C	–	–
99	95	82	49	109	–	CCC(=O)Nc1cc(Nc2ncnc3sc4c(c23)CCN(C)C4)ccc1N(C)C	–	–
105	105	84	46	97	–	CN1CCc2c(sc3ncnc(Nc4ccc(N(C)C)c(NC(=O)c5ccncc5)c4)c23)C1	–	–
93	101	95	38	106	780	CN(C)c1ccc(Nc2ncnc3sc4c(c23)CCNC4)cc1NC(=O)c1cccs1	56.9	75.9
86	98	81	33	102	570	CN(C)CCCN1CCc2c(sc3ncnc(Nc4ccc(N(C)C)c(NC(=O)c5cccs5)c4)c23)C1	58.5	78.5
92	104	86	49	112	–	CN(C)c1ccc(Nc2ncnc3sc4c(c23)CCN(C(=O)c2ncccn2)C4)cc1NC(=O)c1cccs1	–	–
100	94	89	55	103	–	CN1CCc2c(sc3ncnc(Nc4ccc(N(C)C)c(NC(=O)c5ccccn5)c4)c23)C1	–	–
85	85	82	36	110	–	CN(C)c1ccc(Nc2ncnc3sc4c(c23)CCN(C(=O)c2ccncc2)C4)cc1NC(=O)c1cccs1	–	–
107	109	92	35	116	980	CN(C)c1ccc(Nc2ncnc3sc4c(c23)CCN(C(=O)c2ccncc2)C4)cc1NC(=O)c1ccco1	49.1	70.7
86	98	93	38	103	330	CN1CCN(CCCN2CCc3c(sc4ncnc(Nc5ccc(N(C)C)c(NC(=O)c6cccs6)c5)c34)C2)CC1	69.1	81.8
104	108	89	40	103	–	CN1CCc2c(sc3ncnc(Nc4ccc(N(C)C)c(NC(=O)c5cccs5)c4)c23)C1	–	–

Activity [1] [%]	Activity [2] [%]	Activity [3] [%]	Activity [4] [%]	Activity [5] [%]	IC50 [6] [nM]	SMILES	viability at 1 µM (H9c2 [7]) [%]	viability at 10 µM (H9c2 [8]) [%]
94	81	69	45	93	–	CN(C)c1ccc(Nc2ncnc3sc4c(c23)CCN(C(=O)c2cccnc2)C4)cc1NC(=O)c1cccs1	–	–
105	90	86	37	108	480	CCC(=O)Nc1cc(Nc2ncnc3sc4c(c23)CCN(CCCN2CCOCC2)C4)ccc1N(C)C	62.4	82.2
105	103	94	47	93	–	CN1CCc2c(sc3ncnc(Nc4ccc(N(C)C)c(NC(=O)c5cccnc5)c4)c23)C1	–	–
97	107	92	46	102	–	CCC(=O)Nc1cc(Nc2ncnc3sc4c(c23)CCNC4)ccc1N(C)C	–	–
82	101	81	54	98	–	CN(C)c1ccc(Nc2ncnc3sc4c(c23)CCN(C(=O)c2ncccn2)C4)cc1NC(=O)c1ccco1	–	–
89	98	90	43	96	–	CN(C)c1ccc(Nc2ncnc3sc4c(c23)CCN(C(=O)c2cnccn2)C4)cc1NC(=O)c1ccco1	–	–
108	97	83	71	92	–	Cc1ccc(C(=O)Nc2cc(Nc3ncnc4sc5c(c34)CCN(C)C5)ccc2N(C)C)cc1	–	–
80	98	80	44	113	–	CN(C)c1ccc(Nc2ncnc3sc4c(c23)CCN(C(=O)c2cnccn2)C4)cc1NC(=O)c1cccs1	–	–
103	96	95	42	98	–	CN(C)c1ccc(Nc2ncnc3sc4c(c23)CCNC4)cc1NC(=O)c1ccccn1	–	–
108	104	90	45	107	–	CN(C)c1ccc(Nc2ncnc3sc4c(c23)CCNC4)cc1NC(=O)c1cccnc1	–	–
90	103	92	39	109	960	CN(C)c1ccc(Nc2ncnc3sc4c(c23)CCNC4)cc1NC(=O)c1ccncc1	53	68.1
93	109	80	53	90	–	CCC(=O)Nc1cc(Nc2ncnc3sc4c(c23)CCN(CC)C4)ccc1N(C)C	–	–
98	101	87	77	96	–	CN1CCc2c(sc3ncnc(Nc4ccc(N(C)C)c(NC(=O)c5cccc6ccccc56)c4)c23)C1	–	–
107	109	95	41	103	–	CCC(=O)Nc1cc(Nc2ncnc3sc4c(c23)CCN(C(=O)c2ccc(C(F)(F)F)cc2)C4)ccc1N(C)C	–	–
110	105	88	71	90	–	CN(C)c1ccc(Nc2ncnc3sc4c(c23)CCNC4)cc1NC(=O)c1cccc2ccccc12	–	–
